In brackets after ≈: the same amount, converted by molar mass.
What was measured:
[1] = tested on: Mycobacterium tuberculosis; test: Antimycobacterial activity against Mycobacterium tuberculosis H37Rv ATCC 27294 after 7 days by resazurin assay; type: functional; conditions: H37Rv ATCC 27294, 168 h
Summary of the method: (§1)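 Broth microdilution resazurin assay. Culture diluted to McFarland 2 standard in the same medium and added to fresh medium. Test compounds from 2 mg/mL DMF stocks, first tested at 1, 10 and 100, then at 0.3125–5; DMF-only controls. Incubated 37 °C for 7 days, then 0.01% resazurin added. Blue-to-pink change scored; MIC taken as lowest concentration preventing the colour change.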

[2] = tested on: Mycolicibacterium smegmatis; test: Antimycobacterial activity against Mycobacterium smegmatis MC2 155 ATCC 19420 after 7 days by resazurin assay; type: functional; conditions: MC2 155 ATCC 19420, 168 h; summary of the method: as §1
[3] = tested on: Mycolicibacterium fortuitum; test: Antimycobacterial activity against Mycobacterium fortuitum ATCC 19542 after 7 days by resazurin assay; type: functional; conditions: ATCC 19542, 168 h
Summary of the method: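 M. fortuitum ATCC 19542 culture diluted to McFarland 2 standard in medium and dispensed into 96-well plates. Compounds came from 2 mg/mL DMF stocks and were screened at 1, 10 and 100, then retested at […]. Controls received DMF alone. After 7 days at 37 °C, 0.01% resazurin was added and colour read after 1 h at 37 °C. MIC was the level keeping the dye blue.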

Mycobacterium = test: Inhibition of Mycobacterium membrane bound ATP synthase; set-up: concentration or dose not given beside the values; conditions: concentration not given here
Vero = test: Cytotoxicity against african green monkey Vero cells after 72 hrs by MTT assay; type: cell-based; conditions: Chlorocebus sabaeus
Summary of the method: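 Cells were exposed for 72 h, then viability was read as cellular conversion of MTT to formazan with a non-radioactive cell proliferation kit.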

## CN(C)C(=O)C[C@H](CSc1ccccc1)Nc1c(C(=O)N/N=C/c2ccc(OC(F)(F)F)cc2)cnc2ccc(F)cc12
[1]
  MIC: 2.5 µg/mL (≈ 4.07 µM)
[2]
  MIC: > 100 µg/mL
[3]
  MIC: 5 µg/mL (≈ 8.15 µM)
Mycobacterium
  inhibition: 90%
Vero
  IC50: > 62.5 µg/mL

## CN(C)C(=O)C[C@H](CSc1ccccc1)Nc1c(C(=O)N/N=C/c2cccnc2)cnc2c(C(F)(F)F)cccc12
[1]
  MIC: 0.625 µg/mL (≈ 1.08 µM)
[2]
  MIC: 2.5 µg/mL (≈ 4.31 µM)
[3]
  MIC: 1 µg/mL (≈ 1.72 µM)
Mycobacterium
  inhibition: > 95%
Vero
  IC50: > 62.5 µg/mL

## CN(C)C(=O)C[C@H](CSc1ccccc1)Nc1c(C(=O)N/N=C/c2cccc(OC(F)(F)C(F)F)c2)cnc2c(C(F)(F)F)cccc12
[1]
  MIC: 1 µg/mL (≈ 1.44 µM)
[2]
  MIC: 5 µg/mL (≈ 7.19 µM)
[3]
  MIC: 2.5 µg/mL (≈ 3.59 µM)
Mycobacterium
  inhibition: > 95%
Vero
  IC50: > 62.5 µg/mL

## CN(C)C(=O)C[C@H](CSc1ccccc1)Nc1c(C(=O)N/N=C/c2ccc(OC(F)(F)F)cc2)cnc2c(C(F)(F)F)cccc12
[1]
  MIC: 5 µg/mL (≈ 7.53 µM)
[2]
  MIC: > 100 µg/mL
[3]
  MIC: 5 µg/mL (≈ 7.53 µM)
Mycobacterium
  inhibition: 90%
Vero
  IC50: > 62.5 µg/mL

## CN(C)C(=O)C[C@H](CSc1ccccc1)Nc1c(C(=O)N/N=C/c2cc(F)ccc2O)cnc2c(C(F)(F)F)cccc12
[1]
  MIC: 10 µg/mL (≈ 16.3 µM)
[2]
  MIC: > 100 µg/mL
[3]
  MIC: > 100 µg/mL
Mycobacterium
  inhibition: 0%

## CSCC/C=N/NC(=O)c1cnc2c(C(F)(F)F)cccc2c1N[C@@H](CSc1ccccc1)CC(=O)N(C)C
[1]
  MIC: 10 µg/mL (≈ 17.3 µM)
[2]
  MIC: > 100 µg/mL
[3]
  MIC: > 100 µg/mL
Mycobacterium
  inhibition: 90%

## COc1ccc(/C=N/NC(=O)c2cnc3c(C(F)(F)F)cccc3c2N[C@@H](CSc2ccccc2)CC(=O)N(C)C)cc1O
[1]
  MIC: 5 µg/mL (≈ 7.99 µM)
[2]
  MIC: > 100 µg/mL
[3]
  MIC: 10 µg/mL (≈ 16 µM)
Mycobacterium
  inhibition: 90%
Vero
  IC50: > 62.5 µg/mL

## CSc1ccccc1/C=N/NC(=O)c1cnc2ccc(F)cc2c1N[C@@H](CSc1ccccc1)CC(=O)N(C)C
[1]
  MIC: > 100 µg/mL
[2]
  MIC: > 100 µg/mL
[3]
  MIC: > 100 µg/mL
Mycobacterium
  inhibition: 0%

## CN(C)C(=O)C[C@H](CSc1ccccc1)Nc1c(C(=O)N/N=C/c2cccnc2)cnc2ccc(F)cc12
[1]
  MIC: 5 µg/mL (≈ 9.42 µM)
[2]
  MIC: > 100 µg/mL
[3]
  MIC: 10 µg/mL (≈ 18.8 µM)
Mycobacterium
  inhibition: 90%
Vero
  IC50: > 62.5 µg/mL

## CN(C)C(=O)C[C@H](CSc1ccccc1)Nc1c(C(=O)N/N=C/c2ccccc2F)cnc2ccc(F)cc12
[1]
  MIC: 1 µg/mL (≈ 1.83 µM)
[2]
  MIC: 10 µg/mL (≈ 18.3 µM)
[3]
  MIC: 5 µg/mL (≈ 9.13 µM)
Mycobacterium
  inhibition: > 95%
Vero
  IC50: > 62.5 µg/mL

## COc1ccc(/C=N/NC(=O)c2cnc3c(C(F)(F)F)cccc3c2N[C@@H](CSc2ccccc2)CC(=O)N(C)C)cc1
[1]
  MIC: > 100 µg/mL
[2]
  MIC: > 100 µg/mL
[3]
  MIC: > 100 µg/mL
Mycobacterium
  inhibition: 0%

## COc1ccc(/C=N/NC(=O)c2cnc3ccc(F)cc3c2N[C@@H](CSc2ccccc2)CC(=O)N(C)C)cc1
[1]
  MIC: 10 µg/mL (≈ 17.9 µM)
[2]
  MIC: > 100 µg/mL
[3]
  MIC: > 100 µg/mL
Mycobacterium
  inhibition: 0%

## CCCCCCCC/C=N/NC(=O)c1cnc2ccc(F)cc2c1N[C@@H](CSc1ccccc1)CC(=O)N(C)C
[1]
  MIC: 1 µg/mL (≈ 1.77 µM)
[2]
  MIC: 10 µg/mL (≈ 17.7 µM)
[3]
  MIC: 5 µg/mL (≈ 8.84 µM)
Mycobacterium
  inhibition: > 95%
Vero
  IC50: > 62.5 µg/mL

## CSCC/C=N/NC(=O)c1cnc2ccc(F)cc2c1N[C@@H](CSc1ccccc1)CC(=O)N(C)C
[1]
  MIC: > 100 µg/mL
[2]
  MIC: > 100 µg/mL
[3]
  MIC: > 100 µg/mL
Mycobacterium
  inhibition: 0%

## CN(C)C(=O)C[C@H](CSc1ccccc1)Nc1c(C(=O)N/N=C/c2ccccc2F)cnc2c(C(F)(F)F)cccc12
[1]
  MIC: 2.5 µg/mL (≈ 4.18 µM)
[2]
  MIC: 5 µg/mL (≈ 8.37 µM)
[3]
  MIC: > 100 µg/mL
Mycobacterium
  inhibition: 90%
Vero
  IC50: > 62.5 µg/mL

## COc1ccc(/C=N/NC(=O)c2cnc3ccc(F)cc3c2N[C@@H](CSc2ccccc2)CC(=O)N(C)C)c(F)c1
[1]
  MIC: 5 µg/mL (≈ 8.66 µM)
[2]
  MIC: > 100 µg/mL
[3]
  MIC: > 100 µg/mL
Mycobacterium
  inhibition: 0%

## CN(C)C(=O)C[C@H](CSc1ccccc1)Nc1c(C(=O)N/N=C/c2ccc(F)cc2)cnc2ccc(F)cc12
[1]
  MIC: 1 µg/mL (≈ 1.83 µM)
[2]
  MIC: 10 µg/mL (≈ 18.3 µM)
[3]
  MIC: 5 µg/mL (≈ 9.13 µM)
Mycobacterium
  inhibition: 95%
Vero
  IC50: > 62.5 µg/mL

## CN(C)C(=O)C[C@H](CSc1ccccc1)Nc1c(C(=O)N/N=C/c2ccc(F)cc2)cnc2c(C(F)(F)F)cccc12
[1]
  MIC: 5 µg/mL (≈ 8.37 µM)
[2]
  MIC: > 100 µg/mL
[3]
  MIC: 10 µg/mL (≈ 16.7 µM)
Mycobacterium
  inhibition: 90%
Vero
  IC50: > 62.5 µg/mL

## CN(C)C(=O)C[C@H](CSc1ccccc1)Nc1c(C(=O)N/N=C/c2cccc(OC(F)(F)C(F)F)c2)cnc2ccc(F)cc12
[1]
  MIC: 0.625 µg/mL (≈ 0.968 µM)
[2]
  MIC: 2.5 µg/mL (≈ 3.87 µM)
[3]
  MIC: 1 µg/mL (≈ 1.55 µM)
Mycobacterium
  inhibition: > 95%
Vero
  IC50: > 62.5 µg/mL

## COc1ccc(/C=N/NC(=O)c2cnc3c(C(F)(F)F)cccc3c2N[C@@H](CSc2ccccc2)CC(=O)N(C)C)c(F)c1
[1]
  MIC: 10 µg/mL (≈ 15.9 µM)
[2]
  MIC: > 100 µg/mL
[3]
  MIC: > 100 µg/mL
Mycobacterium
  inhibition: 90%

## CN(C)C(=O)C[C@H](CSc1ccccc1)Nc1c(C(=O)N/N=C/c2ccc(Br)s2)cnc2ccc(F)cc12
[1]
  MIC: > 100 µg/mL
[2]
  MIC: > 100 µg/mL
[3]
  MIC: > 100 µg/mL
Mycobacterium
  inhibition: 0%

## CN(C)C(=O)C[C@H](CSc1ccccc1)Nc1c(C(=O)N/N=C/c2ccc(Br)s2)cnc2c(C(F)(F)F)cccc12
[1]
  MIC: 10 µg/mL (≈ 15 µM)
[2]
  MIC: > 100 µg/mL
[3]
  MIC: > 100 µg/mL
Mycobacterium
  inhibition: 90%
Vero
  IC50: > 62.5 µg/mL

## NNC(=O)c1ccncc1 [ISONIAZID]
[1]
  MIC: 1 µg/mL (≈ 7.29 µM)
[2]
  MIC: 50 µg/mL (≈ 365 µM)
[3]
  MIC: 12.5 µg/mL (≈ 91.1 µM)
Mycobacterium
  inhibition: > 95%
Vero
  IC50: > 62.5 µg/mL

## CCCCCCCC/C=N/NC(=O)c1cnc2c(C(F)(F)F)cccc2c1N[C@@H](CSc1ccccc1)CC(=O)N(C)C
[1]
  MIC: 1 µg/mL (≈ 1.62 µM)
[2]
  MIC: 10 µg/mL (≈ 16.2 µM)
[3]
  MIC: 5 µg/mL (≈ 8.12 µM)
Mycobacterium
  inhibition: > 95%
Vero
  IC50: > 62.5 µg/mL

## COc1ccc(/C=N/NC(=O)c2cnc3ccc(F)cc3c2N[C@@H](CSc2ccccc2)CC(=O)N(C)C)cc1O
[1]
  MIC: 5 µg/mL (≈ 8.69 µM)
[2]
  MIC: > 100 µg/mL
[3]
  MIC: 5 µg/mL (≈ 8.69 µM)
Mycobacterium
  inhibition: 90%
Vero
  IC50: > 62.5 µg/mL

## CO[C@H]1/C=C/O[C@@]2(C)Oc3c(C)c(O)c4c(O)c(c(/C=N/N5CCN(C)CC5)c(O)c4c3C2=O)NC(=O)/C(C)=C\C=C\[C@H](C)[C@H](O)[C@@H](C)[C@@H](O)[C@@H](C)[C@H](OC(C)=O)[C@@H]1C [RIFAMPIN]
[1]
  MIC: 0.5 µg/mL (≈ 0.608 µM)
[2]
  MIC: 1.5 µg/mL (≈ 1.82 µM)
[3]
  MIC: 1.5 µg/mL (≈ 1.82 µM)
Mycobacterium
  inhibition: > 95%
Vero
  IC50: > 62.5 µg/mL

## CSc1ccccc1/C=N/NC(=O)c1cnc2c(C(F)(F)F)cccc2c1N[C@@H](CSc1ccccc1)CC(=O)N(C)C
[1]
  MIC: > 100 µg/mL
[2]
  MIC: > 100 µg/mL
[3]
  MIC: > 100 µg/mL
Mycobacterium
  inhibition: 0%

## CN(C)C(=O)C[C@H](CSc1ccccc1)Nc1c(C(=O)N/N=C/c2cc(F)ccc2O)cnc2ccc(F)cc12
[1]
  MIC: 10 µg/mL (≈ 17.7 µM)
[2]
  MIC: > 100 µg/mL
[3]
  MIC: > 100 µg/mL
Mycobacterium
  inhibition: 0%
